GPR7 antag: human neuropeptides B/W receptor 1 antagonism | GPR7-expressing cells, fluorescence antagonist assay | inhibition, % at 4.4 µM | actives 1.1% (n = 290,000) | AID 1861; in the data active = inhibition above about 16%, passing the limit was not always enough;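 also: cells stimulated with the agonist NPW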
TAAR1 ag: agonists of human TAAR1 | Q96RJ0 | CHO RD-HGA16 TAAR1, Fluo-8 calcium fluorescence; vehicle wells 0%, saturating PEA agonist 100% | activation, % at 3 µM | actives 0.99% (n = 360,000);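 active = activation above the mean activation of all test compounds in the run plus 3 SD, cut at about 38% in these data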
Target sequence (Q96RJ0 whole entry, looked up): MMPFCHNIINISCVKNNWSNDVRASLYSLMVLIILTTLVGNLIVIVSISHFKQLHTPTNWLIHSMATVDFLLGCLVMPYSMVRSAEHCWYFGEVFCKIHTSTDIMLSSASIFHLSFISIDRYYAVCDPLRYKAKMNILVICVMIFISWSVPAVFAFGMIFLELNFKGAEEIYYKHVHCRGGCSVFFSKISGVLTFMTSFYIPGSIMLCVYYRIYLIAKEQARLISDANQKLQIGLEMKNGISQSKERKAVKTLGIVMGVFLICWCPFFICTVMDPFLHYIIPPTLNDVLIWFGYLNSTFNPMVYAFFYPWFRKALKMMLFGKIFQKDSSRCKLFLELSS
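test system = CHO RD-HGA16 cells carrying human TAAR1 plus Gα16 | schedule = 17-24 h seeding, 75 min 37 °C dye, 30 min RT | compound dosing = 3 µM single concentration | control set = DMSO and PEA EC100 | replicates = n 1 | signal = Fluo-8 fluorescence, 5 s baseline then 140 s kinetic read | measure = percent activation vs PEA EC100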
OX1R antag-1: OX1R (human) antagonism; O43613; OX1R-expressing cells, FRET antagonist read-out; inhibition, % at 6.6 µM; actives 1.8% (n = 330,000); AID 485270; in the data active = inhibition mostly above about 38%, no sharp cut-off; inactive = mostly below about 40%
CHO parental Ca: counter-screen for OX1R antagonists: effect in parental CHO cells. actives 0.63% (n = 330,000). AID 463079. parental CHO-K1, ATP-induced calcium, Fluo-8 fluorescence. inhibition, % at 5.6 µM;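 active = inhibition above that plate's mean sample inhibition plus 3 SD, cut at about 26% in these data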
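Material – parental CHO cells · Reagent – ATP stimulus · Compound – single nominal dose of 5.6 µM per compound · Detection – Fluo-8 fluorescence · Read-out basis – percent inhibition of calcium signal · Controls – ATP-challenged DMSO wells low, unchallenged DMSO wells high · Repeats – no replicates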
TAAR1 antagonist: antagonists of human TAAR1 | Q96RJ0 | CHO RD-HGA16 TAAR1, Fluo-8 calcium fluorescence, antagonist | inhibition, % at 3 µM | actives 1.5% (n = 360,000) | AID 624466;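 active = inhibition above a per-plate cutoff, the mean inhibition of test compounds on that plate plus 3 SD, cut at about 49% in these data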
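Test system: CHO RD-HGA16 cells bearing hTAAR1 | Reagent: β-PEA, EC80 | Compound dosing: 3 µM, single point | Schedule: Dye loading 75 min at 37 °C, then 30 min room temperature | Signal: Calcium fluorescence with Fluo-8 | Evaluation: Percent inhibition of PEA-evoked calcium signal, max/basal emission ratio | Control set: DMSO-only wells and EC80 β-PEA-stimulated wells | Repeats: Singlicate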
OX1R antag-2: blocks the human orexin 1 receptor. inhibition, % at 5 µM. O43613. actives 0.43% (n = 330,000). CHO/OX1R cells, Fluo-8 calcium fluorescence, orexin A. AID 434989;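 active = inhibition above its plate's threshold, mean inhibition of all tested compounds on the plate plus 3 SD, cut at about 37% in these data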
TAAR1 ag confirm: confirmation of human TAAR1 agonists | shares compounds with TAAR1 ag | CHO RD-HGA16 TAAR1, Fluo-8 calcium fluorescence; scaled: DMSO 0%, maximal phenethylamine 100% | activation, % at 3 µM | actives 82% (n = 2,400) | AID 651783;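 active = activation above a cutoff set at the run's mean compound activation plus 3 SD, cut at about 39% in these data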
Ga16 nonsel ag: counter-screen for TAAR1 agonists: nonselective agonists in parental cells; shares compounds with TAAR1 ag; actives 50% (n = 2,400); CHO-Ga16 parental, Fluo-8 calcium fluorescence; normalized to maximal ATP response, DMSO zero; AID 651787; activation, % at 3 µM;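 active = activation above the run cutoff, the mean activation over all tested wells plus 3 SD, cut at about 12% in these data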
TAAR1 desensitize: TAAR1 response desensitization, agonist counter-screen. AID 651951. actives 46% (n = 2,400). CHO RD-HGA16 hTAAR1, Fluo-8 calcium, beta-PEA response inhibition. inhibition, % at 3 µM. shares compounds with TAAR1 ag;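 active = inhibition above the run cutoff, the mean inhibition of all test compounds plus 3 SD, cut at about 49% in these data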;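 also: beta-PEA stimulus applied at its EC80; loss of beta-PEA calcium signal after compound pretreatment read as receptor desensitization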
Ga16 antag count: nonselective Ga16 antagonism, counter-screen; shares compounds with TAAR1 ag; CHO-Ga16 ATP-induced calcium, Fluo-8 fluorescence; inhibition, % at 3 µM; actives 39% (n = 2,400); AID 651952;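 active = inhibition above the plate's mean compound inhibition plus 3 SD, computed per plate, cut at about 22% in these data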
Numbers stand for hits; - = inactive; . = no result given. Only some compounds are listed: those with a hit (about 4.6% of all), similar ones and a draw of the others.

SMILES	GPR7 antag	TAAR1 ag	OX1R antag-1	CHO parental Ca	TAAR1 antagonist	OX1R antag-2	TAAR1 ag confirm	Ga16 nonsel ag	TAAR1 desensitize	Ga16 antag count
O=C(Cc1ccc(S(=O)(=O)N2CCOCC2)s1)Nc1cc(Cl)ccc1Cl	.	-	-	-	-	-	.	.	.	.
O=C(N/N=C/c1cc(Br)cc(Cl)c1O)c1ccc2c(c1)OCO2	.	-	-	-	-	-	.	.	.	.
c1ccc2c(c1)CCN(c1nc3cc4c(cc3s1)OCCO4)C2	-	56	-	-	-	-	81	-	-	-
CCCCCCCCN1C(=O)[C@@H](CC(=O)NCc2cccs2)C[C@@]2(C(=O)OC)C1=C[C@H](C1CCCC1)O[C@@H]2C	.	-	.	.	-	.	.	.	.	.
COC(=O)C1=C(C)NC(C)=C(C(=O)OC)C(N2C(=O)CCC2=O)C1 (configuration not stated)	.	-	.	.	-	.	.	.	.	.
O=C(O)CCC(=O)NCC1OCCc2ccccc21 (configuration not stated)	-	54	-	-	-	-	-	-	-	-
Cc1nc(NCCc2ccccc2)c2nnn(Cc3ccccc3Cl)c2n1	-	86.2	-	-	79.5	-	91.4	-	85.3	-
COc1cc2nc(Nc3ccc(F)cc3)nc(N)c2cc1OC	-	58.6	-	-	-	-	54.0	-	-	-
O=C(Nc1ccccc1)C1Cc2ccccc2CN1C(=O)c1ccco1 (configuration not stated)	-	-	-	-	-	-	.	.	.	.
O=C(CCCCl)N1CCc2[nH]c3ccccc3c2C1	.	89	.	.	87	.	97	-	92	-
COc1cccc(C=NN(C)c2c([N+](=O)[O-])cc(C(F)(F)F)cc2[N+](=O)[O-])c1O	.	-	.	.	-	.	.	.	.	.
C=CCNc1ccc2c(c1)OC[C@@H](CC(C)C)NS2(=O)=O	.	-	.	.	-	.	.	.	.	.
Cc1ccccc1Cn1nnc(C(=O)Nc2cccc(C)c2C)c1N	-	66	-	-	-	-	79	31	-	-
CCOCCCNc1nc(C(F)(F)F)nc2c1nnn2Cc1ccccc1Cl	-	-	-	-	-	-	.	.	.	.
CCOc1ccccc1C(=O)N[C@H](C(=O)Nc1nc2c(s1)CCCC2)C(C)C	-	45.6	-	-	-	-	41.2	13.0	-	-
COc1ccc(NC(=O)COC(=O)C2CCCN2C(=O)OC(C)(C)C)cc1Cl (configuration not stated)	.	-	.	.	-	.	.	.	.	.
CCCCN(C(=O)NC(=O)Nc1cccc(C)c1C)S(C)(=O)=O	-	70.4	-	-	-	-	58.5	18.9	-	-
O=C(Nc1ccc(Cl)c(C(F)(F)F)c1)NC1CC2CCCC(C1)N2C1CC1 (configuration not stated)	-	68	-	-	-	-	70	25	-	25
O=C(COc1ncnc2ccccc12)Nc1cccc([N+](=O)[O-])c1	-	-	-	-	-	-	.	.	.	.
